Experimental data from ChEMBL document CHEMBL4382197, “Discovery of QCA570 as an Exceptionally Potent and Efficacious Proteolysis Targeting Chimera (PROTAC) Degrader of the Bromodomain and Extra-Terminal (BET) Proteins Capable of Inducing Complete and Durable Tumor Regression” (J Med Chem, 2018).
The source made the active and inactive calls. No cut-off for these calls is given here.

How the values were obtained:
[1] = system: MV4-11; experiment: Growth inhibition of human MV4-11 cells after 96 hrs by CCK8 assay; type: functional, cell-based; conditions: MV4-11, 96 h
[2] = system: MOLM-13; experiment: Growth inhibition of human MOLM13 cells after 96 hrs by CCK8 assay; type: functional, cell-based; conditions: MOLM-13, 96 h
[3] = target: T1, Protein cereblon/Bromodomain-containing protein 3/Cullin-4A (Homo sapiens) (UniProt Q15059+Q96SW2+Q13619); experiment: Protac activity at cereblon/cullin 4A/BRD3 in human MV4-11 cells assessed as BRD3 degradation at 10 pM after 3 hrs by Western blot analysis; type: cell-based
T1 sequence (Q13619 whole entry, looked up): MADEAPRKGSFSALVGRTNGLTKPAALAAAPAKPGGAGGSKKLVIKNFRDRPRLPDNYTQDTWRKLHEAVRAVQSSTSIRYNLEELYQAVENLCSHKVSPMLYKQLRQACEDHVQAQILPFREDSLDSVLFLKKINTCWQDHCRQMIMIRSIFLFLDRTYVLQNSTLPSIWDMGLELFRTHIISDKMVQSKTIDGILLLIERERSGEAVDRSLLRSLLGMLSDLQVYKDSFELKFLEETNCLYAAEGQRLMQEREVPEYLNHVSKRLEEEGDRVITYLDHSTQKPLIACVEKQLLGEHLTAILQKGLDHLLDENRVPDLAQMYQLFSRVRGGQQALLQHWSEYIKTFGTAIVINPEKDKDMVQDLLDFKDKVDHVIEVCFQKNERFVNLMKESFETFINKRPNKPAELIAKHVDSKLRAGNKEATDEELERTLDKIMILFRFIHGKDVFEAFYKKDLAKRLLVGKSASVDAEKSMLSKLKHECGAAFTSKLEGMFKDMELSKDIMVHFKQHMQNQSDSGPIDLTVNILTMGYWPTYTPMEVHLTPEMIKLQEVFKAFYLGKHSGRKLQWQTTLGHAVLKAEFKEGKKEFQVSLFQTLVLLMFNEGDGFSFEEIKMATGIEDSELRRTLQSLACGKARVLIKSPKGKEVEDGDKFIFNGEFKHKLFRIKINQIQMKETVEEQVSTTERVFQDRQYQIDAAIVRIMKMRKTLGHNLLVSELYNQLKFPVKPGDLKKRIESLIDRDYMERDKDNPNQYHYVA
T1 sequence (Q15059 whole entry, looked up): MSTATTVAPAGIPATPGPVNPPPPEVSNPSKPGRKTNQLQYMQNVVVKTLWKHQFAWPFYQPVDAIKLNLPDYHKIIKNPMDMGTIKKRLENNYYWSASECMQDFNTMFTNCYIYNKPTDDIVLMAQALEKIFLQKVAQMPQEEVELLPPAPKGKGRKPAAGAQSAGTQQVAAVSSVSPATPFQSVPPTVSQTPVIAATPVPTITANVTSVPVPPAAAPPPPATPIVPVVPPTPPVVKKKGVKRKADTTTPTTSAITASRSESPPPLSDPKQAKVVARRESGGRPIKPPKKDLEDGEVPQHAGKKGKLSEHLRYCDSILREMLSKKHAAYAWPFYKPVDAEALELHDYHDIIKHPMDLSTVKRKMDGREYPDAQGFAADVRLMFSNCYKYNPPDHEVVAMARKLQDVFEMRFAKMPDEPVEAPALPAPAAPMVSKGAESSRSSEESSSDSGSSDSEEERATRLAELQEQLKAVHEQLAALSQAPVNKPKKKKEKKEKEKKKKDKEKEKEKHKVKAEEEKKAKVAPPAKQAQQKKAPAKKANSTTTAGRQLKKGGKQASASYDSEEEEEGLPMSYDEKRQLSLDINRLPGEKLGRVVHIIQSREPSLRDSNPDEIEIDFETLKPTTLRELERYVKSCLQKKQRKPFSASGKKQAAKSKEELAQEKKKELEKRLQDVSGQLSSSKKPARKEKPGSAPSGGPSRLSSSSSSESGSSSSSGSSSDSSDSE
T1 sequence (Q96SW2 whole entry, looked up): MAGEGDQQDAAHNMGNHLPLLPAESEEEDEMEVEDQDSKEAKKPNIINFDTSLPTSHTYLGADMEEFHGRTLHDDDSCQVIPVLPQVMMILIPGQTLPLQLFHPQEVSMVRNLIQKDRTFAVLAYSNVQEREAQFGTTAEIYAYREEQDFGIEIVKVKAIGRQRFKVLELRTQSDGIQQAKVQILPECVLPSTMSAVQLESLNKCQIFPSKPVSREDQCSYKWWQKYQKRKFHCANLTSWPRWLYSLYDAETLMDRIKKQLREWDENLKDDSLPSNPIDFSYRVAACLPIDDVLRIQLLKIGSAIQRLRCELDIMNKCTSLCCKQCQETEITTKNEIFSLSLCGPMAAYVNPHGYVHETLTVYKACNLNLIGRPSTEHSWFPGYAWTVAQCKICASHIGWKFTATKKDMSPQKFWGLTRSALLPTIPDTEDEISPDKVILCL

[4] = target: T2, Protein cereblon/Bromodomain-containing protein 4/Cullin-4A (Homo sapiens) (UniProt O60885+Q96SW2+Q13619); experiment: Protac activity at cereblon/cullin 4A/BRD4 in human MV4-11 cells assessed as BRD4 degradation at 10 pM after 3 hrs by Western blot analysis; type: cell-based
[5] = target: Protein cereblon/Bromodomain-containing protein 2/Cullin-4A (Homo sapiens) (UniProt P25440+Q96SW2+Q13619); experiment: Protac activity at cereblon/cullin 4A/BRD2 in human RS4:11 cells assessed as BRD2 degradation at 0.5 nM after 3 hrs by Western blot analysis; type: cell-based
Chain of Protein cereblon/Bromodomain-containing protein 2/Cullin-4A (Homo sapiens) (P25440 whole entry, looked up): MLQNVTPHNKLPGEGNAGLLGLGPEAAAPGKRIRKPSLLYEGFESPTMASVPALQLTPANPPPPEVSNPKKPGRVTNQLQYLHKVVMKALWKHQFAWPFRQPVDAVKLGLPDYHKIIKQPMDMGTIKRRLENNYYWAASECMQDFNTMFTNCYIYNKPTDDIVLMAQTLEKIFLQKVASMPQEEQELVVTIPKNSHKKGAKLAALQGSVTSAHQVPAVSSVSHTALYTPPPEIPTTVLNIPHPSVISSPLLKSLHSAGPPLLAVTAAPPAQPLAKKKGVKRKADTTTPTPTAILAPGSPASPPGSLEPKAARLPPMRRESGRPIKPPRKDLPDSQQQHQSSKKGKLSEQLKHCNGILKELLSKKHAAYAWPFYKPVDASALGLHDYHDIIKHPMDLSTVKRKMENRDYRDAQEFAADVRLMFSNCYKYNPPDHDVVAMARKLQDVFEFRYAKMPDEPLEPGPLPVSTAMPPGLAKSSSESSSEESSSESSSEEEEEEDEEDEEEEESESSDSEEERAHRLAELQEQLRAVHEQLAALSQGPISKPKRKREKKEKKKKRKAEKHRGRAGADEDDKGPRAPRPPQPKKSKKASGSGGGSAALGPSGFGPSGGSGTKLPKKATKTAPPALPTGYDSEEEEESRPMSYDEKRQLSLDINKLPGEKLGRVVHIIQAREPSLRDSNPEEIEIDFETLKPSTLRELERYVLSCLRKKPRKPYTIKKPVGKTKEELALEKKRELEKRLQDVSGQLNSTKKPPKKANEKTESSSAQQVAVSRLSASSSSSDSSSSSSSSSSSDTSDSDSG
Chain of Protein cereblon/Bromodomain-containing protein 2/Cullin-4A (Homo sapiens) (Q13619 whole entry, looked up): as the sequence (Q13619 whole entry, looked up) above
Chain of Protein cereblon/Bromodomain-containing protein 2/Cullin-4A (Homo sapiens) (Q96SW2 whole entry, looked up): as the sequence (Q96SW2 whole entry, looked up) above

[6] = target: T1, Protein cereblon/Bromodomain-containing protein 3/Cullin-4A (Homo sapiens); experiment: Protac activity at cereblon/cullin 4A/BRD3 in human RS4:11 cells assessed as BRD3 degradation at 0.5 nM after 3 hrs by Western blot analysis; type: cell-based
[7] = target: T2, Protein cereblon/Bromodomain-containing protein 4/Cullin-4A (Homo sapiens); experiment: Protac activity at cereblon/cullin 4A/BRD4 in human RS4:11 cells assessed as BRD4 degradation at 0.5 nM after 3 hrs in presence of lenalidomide by Western blot analysis; type: cell-based
Summary of the method: (§1)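 RS4;11 cells were pre-treated for 2 h with DMSO, lenalidomide (10 μM), MLN4924 (1 μM) or MG-132 (20 μM). The degrader was then added at 0.5 nM for 3 h. Lysates were immunoblotted for BRD2, BRD3 and BRD4, with GAPDH as loading control.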

[8] = target: T1, Protein cereblon/Bromodomain-containing protein 3/Cullin-4A (Homo sapiens); experiment: Protac activity at cereblon/cullin 4A/BRD3 in human RS4:11 cells assessed as BRD3 degradation at 0.5 nM after 3 hrs in presence of neddylation inhibitor MLN4924 by Western blot analysis; type: cell-based; summary of the method: as §1
[9] = target: T2, Protein cereblon/Bromodomain-containing protein 4/Cullin-4A (Homo sapiens); experiment: Protac activity at cereblon/cullin 4A/BRD4 in human RS4:11 cells assessed as BRD4 degradation at 0.5 nM after 3 hrs in presence of neddylation inhibitor MLN4924 by Western blot analysis; type: cell-based; summary of the method: as §1
[10] = target: T1, Protein cereblon/Bromodomain-containing protein 3/Cullin-4A (Homo sapiens); experiment: Protac activity at cereblon/cullin 4A/BRD3 in human RS4:11 cells assessed as BRD3 degradation at 0.5 nM after 3 hrs in presence of proteasome inhibitor MG132 by Western blot analysis; type: cell-based; summary of the method: as §1
[11] = target: T2, Protein cereblon/Bromodomain-containing protein 4/Cullin-4A (Homo sapiens); experiment: Protac activity at cereblon/cullin 4A/BRD4 in human RS4:11 cells assessed as BRD4 degradation at 0.5 nM after 3 hrs in presence of proteasome inhibitor MG132 by Western blot analysis; type: cell-based; summary of the method: as §1
[12] = target: Protein cereblon/Eukaryotic peptide chain release factor GTP-binding subunit ERF3A/Cullin-4A (Homo sapiens) (UniProt Q96SW2+Q13619+P15170); experiment: Induction of Cereblon/Cullin 4A-mediated-GSPT1 degradation in human MV4-11 cells at 0.01 to 10 nM after 3 hrs by Western blot analysis; type: cell-based
Chain of Protein cereblon/Eukaryotic peptide chain release factor GTP-binding subunit ERF3A/Cullin-4A (Homo sapiens) (P15170 whole entry, looked up): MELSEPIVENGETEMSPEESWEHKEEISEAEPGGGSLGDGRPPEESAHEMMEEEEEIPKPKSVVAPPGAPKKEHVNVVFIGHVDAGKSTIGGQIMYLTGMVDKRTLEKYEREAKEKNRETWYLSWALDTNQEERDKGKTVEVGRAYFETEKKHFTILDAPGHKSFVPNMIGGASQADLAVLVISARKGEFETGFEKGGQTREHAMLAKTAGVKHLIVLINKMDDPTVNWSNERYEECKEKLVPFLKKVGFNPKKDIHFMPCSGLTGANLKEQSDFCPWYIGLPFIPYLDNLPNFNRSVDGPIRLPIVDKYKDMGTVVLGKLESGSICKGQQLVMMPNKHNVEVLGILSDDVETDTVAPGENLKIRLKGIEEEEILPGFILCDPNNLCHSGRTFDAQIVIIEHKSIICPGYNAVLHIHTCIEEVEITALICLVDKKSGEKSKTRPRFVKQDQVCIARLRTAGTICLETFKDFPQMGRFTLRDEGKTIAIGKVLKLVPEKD
Chain of Protein cereblon/Eukaryotic peptide chain release factor GTP-binding subunit ERF3A/Cullin-4A (Homo sapiens) (Q13619 whole entry, looked up): as the sequence (Q13619 whole entry, looked up) above
Chain of Protein cereblon/Eukaryotic peptide chain release factor GTP-binding subunit ERF3A/Cullin-4A (Homo sapiens) (Q96SW2 whole entry, looked up): as the sequence (Q96SW2 whole entry, looked up) above

[13] = system: MOLM-13; experiment: Induction of apoptosis in human MOLM13 cells at 1 nM after 24 hrs by Annexin V/propidium iodine-double staining-based flow cytometry relative to control; type: functional
Summary of the method: (§2)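 Leukemia cells were treated for 24 h or 48 h at the indicated concentrations. They were then collected, washed in cold PBS and stained with Annexin V and propidium iodide. Apoptotic fraction was measured by flow cytometry.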

[14] = system: MOLM-13; experiment: Induction of apoptosis in human MOLM13 cells after 24 hrs by Annexin V/propidium iodine-double staining-based flow cytometry; type: functional, cell-based; summary of the method: as §2
[15] = system: RS4-11; experiment: Induction of apoptosis in human RS4:11 cells at 0.3 to 10 nM after 24 hrs by Annexin V/propidium iodine-double staining-based flow cytometry relative to control; type: functional; summary of the method: as §2
[16] = system: MV4-11; experiment: Induction of apoptosis in human MV4-11 cells at 0.1 to 10 uM after 48 hrs by Annexin V/propidium iodine-double staining-based flow cytometry; type: functional, cell-based
[17] = system: MV4-11; experiment: Induction apoptosis in human MV4-11 cells assessed as caspase-3 activation at 0.3 nM after 24 hrs by Western blot analysis; type: functional, cell-based
Summary of the method: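 Cells (1.5–2×10^6/well) were treated for 24 h, washed in cold PBS and lysed in RIPA with protease inhibitors. 20 µg lysate was run on 4–20% or 4–12% gels and transferred to PVDF. Blots were probed for cleaved PARP and cleaved caspase 3, with GAPDH as loading control. Detection by ECL.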

[18] = Drug uptake in liver of SCID mouse xenografted with human RS4:11 cells at 5 mg/kg, iv measured at 6 hrs by LC-MS/MS analysis; type: ADME, organism-based; conditions: in vivo, BLD = below limit of detection
Summary of the method: (§3)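 Female SCID mice with RS4;11 tumors received a single 5 mg/kg intravenous dose in 20% PCP/80% PBS. Plasma (heparin) and tissues were taken at 1, 3 and 6 h, one mouse per time point in duplicate. Plasma was precipitated with acetonitrile containing internal standard. Tissues were homogenized 5:1 in 20% acetonitrile. Quantified by LC-MS/MS against spiked plasma standards (2–2000 ng/mL); values in ng/ml or ng/g.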

[19] = Drug uptake in kidney of SCID mouse xenografted with human RS4:11 cells at 5 mg/kg, iv measured at 6 hrs by LC-MS/MS analysis; type: ADME, organism-based; conditions: in vivo, BLD = below limit of detection; summary of the method: as §3
[20] = system: RS4-11; experiment: Antitumor activity against human RS4:11 cells xenografted in SCID mouse assessed tumor regression at 1 to 5 mg/kg, iv administered 3 times per week for 3 weeks; type: functional, organism-based
Summary of the method: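 RS4;11 xenografts: 5×10^6 cells in 50% Matrigel injected subcutaneously on the dorsal side of SCID mice, one tumor per mouse. Randomized to treatment or vehicle at ~100 mm3. Intravenous dosing on several schedules, including 3 times per week for 3 weeks and weekly. Volume = L × W2/2; body weight tracked.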

[21] = Toxicity in SCID mouse xenografted with human RS4:11 cells assessed weight loss at 1 to 5 mg/kg, iv administered 3 times per week for 3 weeks; type: organism-based; conditions: in vivo, 504 h
Summary of the method: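 SCID mice received a subcutaneous dorsal implant of 5×10^6 RS4;11 cells in 50% Matrigel, one tumor per mouse. Mice were randomized at ~100 mm3 into treatment or vehicle groups. Doses were 1, 2.5 or 5 mg/kg three times weekly for 3 weeks, with body weight and signs of toxicity monitored.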

[22] = system: MV4-11; experiment: Induction of apoptosis in human MV4-11 cells at 1 nM after 24 hrs by Annexin V/propidium iodine-double staining-based flow cytometry relative to control; type: functional; summary of the method: as §2
[23] = system: RS4-11; experiment: Antitumor activity against human RS4:11 cells xenografted in SCID mouse assessed as induction of apoptosis by measuring PARP cleavage at 1 to 5 mg/kg, iv administered as single dose and measured at 1 to 24 hrs post dose by Western blot analysis; type: functional, organism-based
Summary of the method: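 SCID mice bearing subcutaneous RS4;11 tumors were given a single intravenous dose of 1 or 5 mg/kg. Tumors were harvested at 1, 6 and 24 h, two mice per time point. Tissue was ground in liquid nitrogen and lysed in CST buffer with protease inhibitors. 20 µg lysate per lane was probed for BRD2, BRD3, BRD4, c-Myc and cleaved PARP, with GAPDH as loading control.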

- IC50 [1]: 8.3 pM
- IC50 [2]: 62 pM
- Activity [3]: Active
- Activity [4]: Active
- Activity [5]: Active
- Activity [6]: Active
- Activity [7]: inactive
- Activity [8]: inactive
- Activity [9]: inactive
- Activity [10]: inactive
- Activity [11]: inactive
- Activity [12]: inactive
- Drug uptake [18]: Bld
- Drug uptake [19]: Bld
Compound: Cc1nnc2n1Cc1sc(C#Cc3cnn(CCCC#Cc4cccc5c4CN(C4CCC(=O)NC4=O)C5=O)c3)c(Cc3ccccc3)c1OC2 (stereo not drawn)
- Activity [13]: >60%
- Activity [14]: Dose-dependent effect
- Activity [15]: 15 - 30%
- Activity [16]: Active
- Activity [17]: Active
- Activity [20]: Active
- Activity [21]: Non-Toxic
- Activity [22]: >60%
- Activity [23]: Active
